Paper PMC3999706 (Biochemistry, 2013)
Values joined by “and” are separate entries in the source; they are usually repeats but may differ in a detail not shown here. Equal entries are not always repeated. Where two headings read alike, the source gives them in different places.

Legend:
Fe(III) Vc H-NOX = Fe(III) Vc H-NOX (Vibrio cholerae, UniProt Q9KLM3); assay: biochemical; type: binding
Ferrous Ns H-NOX = details: ref [5], cited from earlier work
Fe(II) Vc H-NOX [1] = assay: Stopped-flow kinetics and affinity of gaseous ligand binding to Fe; parameters: species or system Vibrio cholerae; details: for koff / Kd: Fe(II) Vc H-NOX, NO: 6c complex; for koff: displacement method; for Kd: calculated from kon and koff; for koff of 5c Vc H-NOX-NO complex, fast phase / koff of 5c Vc H-NOX-NO complex, slow phase: displacement with CO/dithionite
sGC = details: 6c complex, ref [5], cited from earlier work
Fe(II) Vc H-NOX [2] = assay: Autoxidation of Fe; type: biochemical, Vibrio cholerae
Procedure, shortened: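 Recombinant Vc H-NOX was expressed in E. coli Rosetta 2(DE3)pLysS (heme and δ-aminolevulinic acid supplemented, IPTG, 48 h at 20 °C) and purified on TALON resin. The anaerobic Fe(II) protein was mixed with O2 by stopped-flow in 20 mM HEPES pH 7.3, 50 mM NaCl, 10% glycerol. Spectral changes were followed by diode-array over 65.5 s, and kobs was taken from single-exponential fits under pseudo-first-order conditions.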

Fe(II) Ns H-NOX = details: ref [14]; cited from earlier work
[3] = estimated by computer simulation of A420 time courses

c1c[nH]cn1 [Im, imidazole]
Kd (Fe(III) Vc H-NOX): 4200 µM

[C-]#[O+] [CO, Carbon monoxide]
Kd (Ferrous Ns H-NOX; read-out: KD(CO) of ferrous Ns H-NOX): 1.4 µM
koff (Fe(II) Vc H-NOX [1]; 24 °C): 0.85 s⁻¹
Kd (Fe(II) Vc H-NOX [1]): 0.77 µM
Kd (sGC; read-out: affinity of CO for sGC (KD)): 260 µM

nitric oxide [NO]
Kd (Ferrous Ns H-NOX; read-out: KD(NO) of ferrous Ns H-NOX): 0.00017 µM
koff (Fe(II) Vc H-NOX [1]; 24 °C): 0.3 s⁻¹
Kd (Fe(II) Vc H-NOX [1]): 0.00027 µM
k1 (second NO binding to 6c complex) (Fe(II) Vc H-NOX [1]; [3]): 2.5e+07 M⁻¹ s⁻¹
k-1 (dissociation of quaternary complex) (Fe(II) Vc H-NOX [1]; [3]): 4500 s⁻¹
k2 (limiting rate of 5c heme-NO complex formation) (Fe(II) Vc H-NOX [1]; excess NO, hyperbolic fit of kobs versus [NO], 24 °C): 720 s⁻¹
koff of 5c Vc H-NOX-NO complex, fast phase (Fe(II) Vc H-NOX [1]; excess NO, 29% overall reaction): 0.01 s⁻¹
koff of 5c Vc H-NOX-NO complex, slow phase (Fe(II) Vc H-NOX [1]; excess NO, 71% overall reaction): 0.001 s⁻¹
overall conversion rate of 6c to 5c Vc H-NOX-NO complex (Fe(II) Vc H-NOX [1]; stoichiometric NO (2.5 μM each), 24 °C, global analysis): ~ 0.01 s^−1
koff of 5c Vc H-NOX-NO complex, fast phase (Fe(II) Vc H-NOX [1]; stoichiometric NO, 16% overall reaction): 0.01 s⁻¹
koff of 5c Vc H-NOX-NO complex, slow phase (Fe(II) Vc H-NOX [1]; stoichiometric NO, 84% overall reaction): 0.001 s⁻¹
k-2 (re-association of NO with 5c Vc H-NOX) (Fe(II) Vc H-NOX [1]; y-intercept of kobs versus low [NO]): 1.9 s⁻¹
Kd (sGC; read-out: affinity of NO for sGC (KD)): 0.054 µM

O=O [O2]
Kd (Ferrous Ns H-NOX; read-out: KD for O2 of Ns H-NOX, measured using a high pressure cell): 13000 µM
second order reaction rate constant (slope of kobs versus [O2]) (Fe(II) Vc H-NOX [2]; 3 μM Fe(II) Vc H-NOX, 100-600 μM O2, 24 °C, A429): 4.8 M⁻¹ s⁻¹
autoxidation rate of Fe(II) Vc H-NOX to ferric state (k4) (Fe(II) Vc H-NOX [2]; k4 = slope × KD(O2)): 0.06 s^−1 and ~ 0.06 s^−1
autoxidation rate of Fe(II) Ns H-NOX (Fe(II) Ns H-NOX): ~ 0.05 hr^−1 and 0.05 hr^−1
